Results filed as inconclusive are left out.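 Rule for the calls, unless noted: active = cell viability at or below a set limit in both duplicate runs, the limit being the all-compound median minus 4 SD (cut at about 23% in these data, passing the limit was not always enough); inconclusive = no clear call, values can overlap the other calls; inactive = the rest.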
Experiments:
[1] = OD615 S. cerevisiae growth inhibition, permissive medium, pilot counter-assay, permissive growth control for S. cerevisiae lifespan shortening project (AID 705;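 active = growth inhibition above 25% in both replicates, a cutoff set 3 SD above the mean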); conditions: OD615, 24 h, at 10 µM, active compounds read high
Method in brief: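 Timing: 24 h exposure, 30 °C / Material: Saccharomyces cerevisiae strain carrying genetically modified DeaD replicative-lifespan system / Signal: OD at 615 nm / Compound: 10 µM single dose, 0.25% DMSO / Medium: SC raffinose/galactose permissive medium / Evaluation: reduction in yeast growth (OD615)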

[2] = Restrictive medium S. cerevisiae growth inhibition, OD615, pilot screen of yeast lifespan reduction project, restrictive growth control (AID 706;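 active = growth inhibition above a set limit, 3 SD over mean compound inhibition, in both replicates, cut at about 43% in these data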;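 note: modified DeaD lifespan yeast strain shifted to restrictive glucose medium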); conditions: OD615, 48 h, at 10 µM, active compounds read high
Method in brief: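 System: Engineered S. cerevisiae DeaD strain | Detection: OD615 | Buffer or medium: CSMM-D glucose medium | Doses: 10 µM compound, 0.25% DMSO | Timing: 4 h pre-growth plus 48 h compound exposure, 30 °C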

[3] = viability gain of MRP-1-high H69AR cells under doxorubicin, pilot screen, MRP-1 activator project, CellTiter-Glo, duplicate (AID 807;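 active = viability increase at or above a cutoff of the median across tested compounds plus 3 SD, cut at about 8.5% in these data, passing the limit was not always enough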;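 note: compound pretreatment 18-22 h then 72 h combined with doxorubicin; 0% = doxorubicin alone and 100% = vehicle without doxorubicin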); conditions: H69AR viability with doxorubicin, CellTiter-Glo luminescence; at 10 µM; active compounds read high
[4] = growth suppression of beta-catenin knockout HCT116, pilot screen, human colon tumor cells (AID 823); conditions: CellTiter-Glo, 60 h, at 10 µM, active compounds read low;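 note: 0% = wells killed by 20 µM Hyamine and 100% = untreated DMSO cell wells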
[5] = growth suppression of PTEN-deleted HCT116, pilot screen, cell-based, HCT116 clonal line, CellTiter-Glo (AID 824;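 active = viability at or below 27.92% in each of two runs, the all-compound median minus 4 SD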;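 note: 0% = 20 µM Hyamine control and 100% = vehicle cell control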); conditions: 60 h, at 10 µM, active compounds read low
[6] = inhibitors of the yeast RAM network, pilot screen, dse1pr::URA3 reporter, 5-FOA selection (AID 869;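 active = inhibition over a set limit, the all-compound mean plus 3 SD, in both replicate runs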;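 note: 0% = DMSO wells with no growth and 100% = 10 µM 1-NA-PP1 with full growth; RAM network block rescues cells from 5-FOA so hits raise OD615 growth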); conditions: S. cerevisiae dse1pr::URA3 5-FOA growth, OD615, 2 d; at 10 µM; active compounds read high; strain carries analog-sensitive mutant Cbk1 kinase
[7] = RAM signaling pathway blockade in yeast – S. cerevisiae, Pdr1DBD-CYC8 efflux-inhibited sensitized strain, primary screen (AID 1298;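 active = RAM network inhibition above 8.4% in each of two replicates, 3 SD over the compound average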;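 note: 0% = DMSO untreated cells without growth and 100% = 10 µM 1-NA-PP1 full growth; higher means more yeast growth rescued from 5-FOA killing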); conditions: S. cerevisiae cbk1-as DSE1-URA3 strain, 5-FOA growth OD615, 2 d; at 50 µM; active compounds read high

O=C(Nc1nnc(-c2ccc(Cl)s2)o1)C1CCCCC1
inactive: growth inhibition [1] -14.7% | growth inhibition [2] -4.65% | viability increase [3] -4.45% | viability [4] 68.4% | viability [5] 63.2% | inhibition [6] 3.44% | RAM network inhibition [7] 3.62%

COC(=O)C1=COC(C)C2CN3CCc4c([nH]c5ccccc45)C3CC12 (configuration not stated)
inactive: growth inhibition [1] -14.5% | growth inhibition [2] 1.04% | viability increase [3] -4.71% | viability [4] 77.4% | viability [5] 86% | inhibition [6] 1.6% | RAM network inhibition [7] 7.8%

Cc1csc2nc(CNC(=O)C3CCCCC3)cn12
inactive: growth inhibition [1] -16.4% | growth inhibition [2] -13.2% | viability increase [3] -3.04% | viability [4] 105% | viability [5] 97.2% | inhibition [6] 0.93% | RAM network inhibition [7] 0.53%

O=C(CN1CCN(Cc2ccccc2Cl)C1=O)NCC1CCCO1 (configuration not stated)
inactive: growth inhibition [1] 4.72% | growth inhibition [2] -0.62% | viability increase [3] -2.68% | viability [4] 97.2% | viability [5] 95.5% | inhibition [6] 0.35% | RAM network inhibition [7] 1.49%

COc1cccc(-c2nc(CS(=O)CC(=O)NC3CCCC3)c(C)o2)c1 (configuration not stated)
inactive: growth inhibition [1] -7.39% | growth inhibition [2] 1.47% | viability increase [3] -2.4% | viability [4] 90.3% | viability [5] 95.6% | inhibition [6] 1.09% | RAM network inhibition [7] 1.25%

Fc1ccccc1COc1ccc(/C=N/n2cnnc2)cc1
inactive: growth inhibition [1] 3.41% | growth inhibition [2] 23.7% | viability increase [3] -1.78% | viability [4] 102% | viability [5] 95.4% | inhibition [6] 2.11% | RAM network inhibition [7] 2.09%

COc1ccc(C(c2sc3ncnn3c2O)N2CCN(c3ccccc3F)CC2)cc1OC (configuration not stated)
inactive: growth inhibition [1] 0.27% | growth inhibition [2] 11.7% | viability increase [3] 1.69% | viability [4] 103% | viability [5] 92% | inhibition [6] 1.3% | RAM network inhibition [7] 1.06%

COc1ccccc1CNC(=O)C1COc2ccccc2O1 (configuration not stated)
inactive: growth inhibition [1] -13.9% | growth inhibition [2] -2.38% | viability increase [3] 0.65% | viability [4] 98.8% | viability [5] 88.5% | inhibition [6] 2.73% | RAM network inhibition [7] 2.77%

COc1ccc(S(=O)(=O)N2CCN(CCO)CC2)cc1-c1nnc2c3ccccc3c(C)nn12
inactive: growth inhibition [1] -4.39% | growth inhibition [2] -6.93% | viability increase [3] -0.85% | viability [4] 101% | viability [5] 101% | inhibition [6] 1.31% | RAM network inhibition [7] 0.95%

COC(=O)Cn1c(CN2CCN(c3ccc(F)cc3)CC2)nc2c1c(=O)n(C)c(=O)n2C
inactive: growth inhibition [1] -1.31% | growth inhibition [2] -4.9% | viability increase [3] -0.86% | viability [4] 85.1% | viability [5] 86.2% | inhibition [6] 2.88% | RAM network inhibition [7] 1.93%

C=CCn1c(SCc2ccc(F)cc2)nc2c1c(=O)[nH]c(=O)n2C
inactive: growth inhibition [1] -8.99% | growth inhibition [2] -8.69% | viability increase [3] -2.64% | viability [4] 96.9% | viability [5] 89% | inhibition [6] 0.25% | RAM network inhibition [7] 2.71%

Cc1nnc(SCCC(C)C)[nH]c1=O
inactive: growth inhibition [1] -1.1% | growth inhibition [2] 0.225% | viability increase [3] -2.93% | viability [4] 101% | viability [5] 99.7% | inhibition [6] 0.745% | RAM network inhibition [7] 3.25%

COCCCN1Cc2cccc(C(=O)O)c2C1=O
inactive: growth inhibition [1] 1.16% | growth inhibition [2] 4.03% | viability increase [3] -2.13% | viability [4] 103% | viability [5] 102% | inhibition [6] 0.525% | RAM network inhibition [7] 7.02%

CCCC1(C(=O)O)NC(c2ccccc2O)C2C(=O)N(c3cccc(Cl)c3)C(=O)C21 (configuration not stated)
inactive: growth inhibition [1] 6.45% | growth inhibition [2] 7.74% | viability increase [3] 0.1% | viability [4] 107% | viability [5] 94.5% | inhibition [6] 0.955% | RAM network inhibition [7] 0.05%

CCOC(=O)c1oc2cc(O)c(CC)cc2c(=O)c1-c1ccc2c(c1)OCCO2
inactive: growth inhibition [1] -22.8% | growth inhibition [2] -16.3% | viability increase [3] -2.23% | viability [4] 101% | viability [5] 91.7% | inhibition [6] 3% | RAM network inhibition [7] 5.4%

COc1cc2[nH]c(=O)n(CCCCCC(=O)NCCCN3CCC(C)CC3)c(=O)c2cc1OC
inactive: growth inhibition [1] -13.8% | growth inhibition [2] -6.3% | viability increase [3] -0.8% | viability [4] 93.8% | viability [5] 101% | inhibition [6] 1.68% | RAM network inhibition [7] 2.66%
